Data taken from the M2OR odorant receptor database.
Substitutions are numbered along the chain they refer to.

Tests used:
Details in all cases: stereoisomer not certain
OR5AR1 (Homo sapiens) = biological target: T1, OR5AR1 (Homo sapiens) (UniProt Q8NGP9)
T1 sequence (whole entry): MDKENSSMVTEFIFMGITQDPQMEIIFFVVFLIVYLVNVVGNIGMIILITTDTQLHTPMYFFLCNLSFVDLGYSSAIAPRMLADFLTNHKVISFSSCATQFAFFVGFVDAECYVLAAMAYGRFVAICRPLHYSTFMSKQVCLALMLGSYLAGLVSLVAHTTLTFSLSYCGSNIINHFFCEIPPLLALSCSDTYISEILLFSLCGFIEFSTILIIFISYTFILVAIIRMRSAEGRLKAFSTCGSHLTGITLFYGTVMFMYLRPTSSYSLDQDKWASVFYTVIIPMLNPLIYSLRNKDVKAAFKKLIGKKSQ
Method in brief: (§1)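 Transient luciferase assays in mammalian cell lines were common, though methods varied by source. The values come from published papers and their supplementary material, with extra details from the original authors when needed. Responsive refers to a measured signal the original authors judged statistically different from baseline, and non-responsive (inactive) to the remainder.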

OR5AS1 (Homo sapiens) = biological target: T2, OR5AS1 (Homo sapiens) (UniProt Q8N127)
T2 sequence (whole entry): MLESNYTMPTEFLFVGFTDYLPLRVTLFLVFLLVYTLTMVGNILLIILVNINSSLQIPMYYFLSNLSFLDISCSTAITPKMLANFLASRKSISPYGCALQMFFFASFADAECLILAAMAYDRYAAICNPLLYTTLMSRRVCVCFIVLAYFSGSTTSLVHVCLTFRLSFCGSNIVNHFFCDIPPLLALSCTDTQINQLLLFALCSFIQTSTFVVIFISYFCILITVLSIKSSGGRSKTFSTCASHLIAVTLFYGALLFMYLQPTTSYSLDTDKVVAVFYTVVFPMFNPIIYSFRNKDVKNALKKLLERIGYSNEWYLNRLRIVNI
Method in brief: as §1

OR5AU1 (Homo sapiens) = biological target: T3, OR5AU1 (Homo sapiens) (UniProt Q8NGC0)
T3 sequence (whole entry): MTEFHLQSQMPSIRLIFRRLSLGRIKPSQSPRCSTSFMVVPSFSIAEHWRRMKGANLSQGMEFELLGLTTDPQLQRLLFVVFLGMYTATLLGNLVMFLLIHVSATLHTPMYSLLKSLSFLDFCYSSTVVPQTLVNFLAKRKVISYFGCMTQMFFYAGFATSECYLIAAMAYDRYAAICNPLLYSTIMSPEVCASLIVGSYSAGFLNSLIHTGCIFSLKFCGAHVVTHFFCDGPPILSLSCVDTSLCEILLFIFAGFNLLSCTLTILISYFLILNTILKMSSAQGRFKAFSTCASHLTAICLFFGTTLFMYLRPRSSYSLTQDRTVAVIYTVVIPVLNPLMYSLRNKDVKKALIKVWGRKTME
Method in brief: as §1

OR5B12 (Homo sapiens) = biological target: T4, OR5B12 (Homo sapiens) (UniProt Q96R08)
T4 sequence (whole entry): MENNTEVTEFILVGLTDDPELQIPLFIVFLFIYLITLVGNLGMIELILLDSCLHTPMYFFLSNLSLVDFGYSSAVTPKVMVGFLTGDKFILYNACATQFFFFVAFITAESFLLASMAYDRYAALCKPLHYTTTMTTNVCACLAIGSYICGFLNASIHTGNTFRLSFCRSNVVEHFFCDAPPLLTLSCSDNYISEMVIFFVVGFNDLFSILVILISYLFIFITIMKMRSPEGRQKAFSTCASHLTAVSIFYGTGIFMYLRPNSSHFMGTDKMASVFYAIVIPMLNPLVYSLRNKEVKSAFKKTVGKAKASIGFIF
Method in brief: as §1

OR5B17 (Homo sapiens) = biological target: T5, OR5B17 (Homo sapiens) (UniProt Q8NGF7)
T5 sequence (whole entry): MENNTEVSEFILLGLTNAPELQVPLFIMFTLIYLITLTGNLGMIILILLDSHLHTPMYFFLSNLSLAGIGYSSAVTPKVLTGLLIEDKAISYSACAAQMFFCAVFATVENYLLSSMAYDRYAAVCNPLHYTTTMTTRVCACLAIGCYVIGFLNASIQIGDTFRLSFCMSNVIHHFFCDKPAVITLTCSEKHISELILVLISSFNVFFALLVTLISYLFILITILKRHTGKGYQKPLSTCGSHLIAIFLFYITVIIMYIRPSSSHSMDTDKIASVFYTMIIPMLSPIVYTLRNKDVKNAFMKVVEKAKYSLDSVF
Method in brief: as §1

OR5B2 (Homo sapiens) = biological target: T6, OR5B2 (Homo sapiens) (UniProt Q96R09)
T6 sequence (whole entry): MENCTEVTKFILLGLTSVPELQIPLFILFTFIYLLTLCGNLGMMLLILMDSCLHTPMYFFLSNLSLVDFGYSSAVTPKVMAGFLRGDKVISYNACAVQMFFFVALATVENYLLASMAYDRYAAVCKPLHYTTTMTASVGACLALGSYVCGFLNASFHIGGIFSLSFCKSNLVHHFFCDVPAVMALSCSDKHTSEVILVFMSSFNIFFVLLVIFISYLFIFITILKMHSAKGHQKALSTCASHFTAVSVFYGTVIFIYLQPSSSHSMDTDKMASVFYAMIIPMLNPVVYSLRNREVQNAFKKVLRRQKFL
Method in brief: as §1

OR5B2 E6D = system: T7, OR5B2 E6D
T7 sequence (whole entry): T6 sequence (whole entry) with E6D
Method in brief: as §1

OR5B21 (Homo sapiens) = biological target: T8, OR5B21 (Homo sapiens) (UniProt A6NL26)
T8 sequence (whole entry): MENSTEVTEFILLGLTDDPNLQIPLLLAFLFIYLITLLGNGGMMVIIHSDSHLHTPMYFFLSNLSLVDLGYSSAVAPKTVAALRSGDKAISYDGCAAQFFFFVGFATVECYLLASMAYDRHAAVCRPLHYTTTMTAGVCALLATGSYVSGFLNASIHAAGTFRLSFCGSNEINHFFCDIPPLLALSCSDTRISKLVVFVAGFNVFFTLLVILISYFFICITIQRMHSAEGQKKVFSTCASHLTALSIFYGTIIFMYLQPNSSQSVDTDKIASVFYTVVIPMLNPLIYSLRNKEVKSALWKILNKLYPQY
Method in brief: as §1

OR5B3 (Homo sapiens) = biological target: T9, OR5B3 (Homo sapiens) (UniProt Q8NH48)
T9 sequence (whole entry): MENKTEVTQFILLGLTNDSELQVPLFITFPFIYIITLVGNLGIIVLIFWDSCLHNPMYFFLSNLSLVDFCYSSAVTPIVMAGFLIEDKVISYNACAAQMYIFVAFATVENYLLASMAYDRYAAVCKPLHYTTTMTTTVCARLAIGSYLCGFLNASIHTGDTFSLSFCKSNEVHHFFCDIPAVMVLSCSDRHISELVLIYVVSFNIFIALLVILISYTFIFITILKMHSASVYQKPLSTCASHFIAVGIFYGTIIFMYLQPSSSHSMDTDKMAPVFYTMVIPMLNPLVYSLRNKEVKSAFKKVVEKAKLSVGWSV
Method in brief: as §1

OR5B3 I198V G247A = system: T10, OR5B3 I198V G247A
T10 sequence (whole entry): T9 sequence (whole entry) with I198V, G247A
Method in brief: as §1

OR5BC C141R = system: T11, OR5BC C141R
T11 sequence (whole entry): T4 sequence (whole entry) with C141R
Method in brief: as §1

OR5BH L80I I85M = system: T12, OR5BH L80I I85M
T12 sequence (whole entry): T5 sequence (whole entry) with L80I, I85M
Method in brief: as §1

OR5BH L80I = system: T13, OR5BH L80I
T13 sequence (whole entry): T5 sequence (whole entry) with L80I
Method in brief: as §1

OR5C1 (Homo sapiens) = biological target: T14, OR5C1 (Homo sapiens) (UniProt Q8NGR4)
T14 sequence (whole entry): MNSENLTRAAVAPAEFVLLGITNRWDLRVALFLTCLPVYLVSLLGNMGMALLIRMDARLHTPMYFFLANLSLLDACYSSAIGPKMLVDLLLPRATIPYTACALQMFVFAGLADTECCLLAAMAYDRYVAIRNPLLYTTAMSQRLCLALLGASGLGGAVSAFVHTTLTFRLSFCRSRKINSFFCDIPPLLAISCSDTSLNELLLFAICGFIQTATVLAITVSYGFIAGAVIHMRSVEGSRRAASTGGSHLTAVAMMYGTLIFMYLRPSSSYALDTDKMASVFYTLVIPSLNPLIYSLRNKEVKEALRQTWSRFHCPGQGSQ
Method in brief: as §1

OR5D13 (Homo sapiens) = biological target: T15, OR5D13 (Homo sapiens) (UniProt Q8NGL4)
T15 sequence (whole entry): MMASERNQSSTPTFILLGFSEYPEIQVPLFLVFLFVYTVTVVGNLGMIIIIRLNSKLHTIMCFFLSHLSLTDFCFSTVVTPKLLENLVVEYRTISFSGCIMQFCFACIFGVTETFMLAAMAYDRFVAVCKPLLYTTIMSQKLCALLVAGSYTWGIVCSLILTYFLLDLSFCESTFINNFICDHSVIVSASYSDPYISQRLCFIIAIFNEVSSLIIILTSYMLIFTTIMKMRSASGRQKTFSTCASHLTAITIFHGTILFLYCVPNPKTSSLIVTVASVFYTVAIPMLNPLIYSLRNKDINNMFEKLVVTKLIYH
Method in brief: as §1

OR5D14 (Homo sapiens) = biological target: T16, OR5D14 (Homo sapiens) (UniProt Q8NGL3)
T16 sequence (whole entry): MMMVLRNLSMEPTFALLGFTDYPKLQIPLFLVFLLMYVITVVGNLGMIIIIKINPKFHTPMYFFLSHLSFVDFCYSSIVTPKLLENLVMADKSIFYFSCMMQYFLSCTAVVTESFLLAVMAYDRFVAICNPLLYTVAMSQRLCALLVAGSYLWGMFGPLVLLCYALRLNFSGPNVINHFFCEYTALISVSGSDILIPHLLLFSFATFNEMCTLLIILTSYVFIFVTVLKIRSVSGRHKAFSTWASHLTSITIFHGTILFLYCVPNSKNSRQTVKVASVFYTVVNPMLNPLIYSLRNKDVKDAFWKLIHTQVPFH
Method in brief: as §1

OR5D16 (Homo sapiens) = biological target: T17, OR5D16 (Homo sapiens) (UniProt Q8NGK9)
T17 sequence (whole entry): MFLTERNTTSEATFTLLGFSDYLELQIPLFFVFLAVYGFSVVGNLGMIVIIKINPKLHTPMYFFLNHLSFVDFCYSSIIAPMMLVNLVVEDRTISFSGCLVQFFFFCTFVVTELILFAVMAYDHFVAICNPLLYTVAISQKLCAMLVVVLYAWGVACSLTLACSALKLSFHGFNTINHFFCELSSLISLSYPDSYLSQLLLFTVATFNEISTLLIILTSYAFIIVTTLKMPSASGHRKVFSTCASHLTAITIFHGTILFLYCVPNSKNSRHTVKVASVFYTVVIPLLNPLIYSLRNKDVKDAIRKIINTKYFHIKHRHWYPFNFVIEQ
Method in brief: as §1

OR5D18 (Homo sapiens) = biological target: T18, OR5D18 (Homo sapiens) (UniProt Q8NGL1)
T18 sequence (whole entry): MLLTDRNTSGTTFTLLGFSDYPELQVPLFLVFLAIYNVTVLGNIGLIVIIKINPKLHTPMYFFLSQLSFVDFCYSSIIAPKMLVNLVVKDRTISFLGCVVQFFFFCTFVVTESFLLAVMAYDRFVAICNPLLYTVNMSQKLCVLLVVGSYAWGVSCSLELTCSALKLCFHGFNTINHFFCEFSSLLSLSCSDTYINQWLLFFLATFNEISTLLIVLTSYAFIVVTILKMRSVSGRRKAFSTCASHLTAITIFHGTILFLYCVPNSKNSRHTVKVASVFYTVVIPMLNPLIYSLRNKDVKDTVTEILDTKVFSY
Method in brief: as §1

OR5DD C62Y = system: T19, OR5DD C62Y
T19 sequence (whole entry): T15 sequence (whole entry) with C62Y
Method in brief: as §1

OR5DE S249A L290P = system: T20, OR5DE S249A L290P
T20 sequence (whole entry): T16 sequence (whole entry) with S249A, L290P
Method in brief: as §1

Measured: odorant receptor agonist call;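 also: active if original authors judged signal statistically different from baseline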

CCCC(S)CCOC(C)=O (configuration not stated)
inactive: all assays above

CCOC(=O)CC1(C)OCCO1
inactive: OR5B17 (Homo sapiens)

CC(=O)c1c(C)c([N+](=O)[O-])c(C(C)(C)C)c([N+](=O)[O-])c1C
not listed: OR5B2 E6D | OR5B3 I198V G247A | OR5BC C141R | OR5BH L80I I85M | OR5BH L80I | OR5DD C62Y | OR5DE S249A L290P
inactive: all other assays above

CCCCC(S)C(C)CO (configuration not stated)
not listed: OR5B2 E6D | OR5B3 I198V G247A | OR5BC C141R | OR5BH L80I I85M | OR5BH L80I | OR5DD C62Y | OR5DE S249A L290P
inactive: all other assays above

CCC1OC(C)=C(O)C1=O (configuration not stated)
inactive: all assays above
